Measurements: ChEMBL document CHEMBL1126613, “Centrally acting serotonergic agents. Synthesis and structure-activity relationships of C-1- or C-3-substituted derivatives of 8-hydroxy-2-(di-n-propylamino)tetralin” (J Med Chem, 1993)
“And” between values parts separate entries of the source, which are not always exact repeats. Identical values can stand only once.

Columns and labels:
Felis catus [1] = species: Felis catus; test: Maximum decrease observed; assay type: functional; parameters: unit not given here
Felis catus [2] = test: Maximum decrease on arterial blood pressure at 1 mg/kg; assay type: functional
How it was run: (§1)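 Adult cats (2.5-4.0 kg) anesthetized with ketamine 11 mg/kg im, then chloralose 80 mg/kg iv. Femoral artery cannulated for blood pressure, femoral vein for drug. Ventilated, paralyzed with gallamine 4 mg/kg iv, rectal temperature held at 37-38 °C. Cumulative iv doses given at 20-min intervals. Maximum decrease reported following a 1 mg/kg iv dose.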

Felis catus [3] = test: Dose on arterial blood pressure (BP) in anesthetized cat; assay type: functional; how it was run: as §1
Felis catus [4] = species: Felis catus; test: Dose at which the SND has been reduced to 50% of the pretreatment value; assay type: functional
How it was run: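 Adult cats (2.5-4.0 kg), ketamine 11 mg/kg im then chloralose 80 mg/kg iv, ventilated, gallamine-paralyzed, rectal temperature 37-38 °C. Sympathetic nerve discharge quantified by cumulative integration. Cumulative iv doses were given at 20-min intervals. Value is the dose reducing discharge to 50% of pretreatment.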

Mus musculus [5] = test: Tested in vivo for the effective dose administered orally in mouse hypothermia assay; assay type: functional; settings: po
How it was run: (§2)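 Charles River CF-1 mice (18-22 g, 4 per dose), housed individually 20 min before testing. Rectal temperature taken before dosing and 20 min after (sc 0.1 mL; oral 0.2 mL by gavage needle). A drop of ≥2 °F counted as positive. Doses started at 30 mg/kg and fell by half-log until 0/4 responded.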

Mus musculus [6] = test: In vivo effective dose administered subcutaneously in mouse hypothermia assay.; assay type: functional; settings: sc; how it was run: as §2
Mus musculus [7] = test: Tested in vivo for the maximum temperature decrease in mouse hypothermia assay.; assay type: functional
How it was run: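 CF-1 mice (18-22 g, 4 per dose), dosed sc or orally. Rectal temperature measured before dosing and 20 min after. The mean maximum temperature drop (°F) at 20 min after any dose is recorded as an efficacy index.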

Rattus norvegicus [8] = test: Effect on the synthesis rate of dopamine (DOPA) accumulation at the dose of 3.4 umol/kg in the rat ventral limbic brain region; assay type: functional, Limbic system
How it was run: (§3)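 Male Sprague-Dawley rats dosed sc with drug or vehicle at time zero. NSD 1015 (100 mg/kg ip) given 15 min later to block aromatic decarboxylase. Brain DOPA and 5-HTP measured by electrochemical detection with peak integration. Expressed as percent change from NSD 1015 plus saline controls. Control and test groups N = 6 each, compared by unpaired t test.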

Rattus norvegicus [9] = test: Effect on the synthesis rate of 5 HTP accumulation at the dose of 3.4 umol/kg in the rat ventral limbic brain region; assay type: functional, Limbic system; how it was run: as §3
Mus musculus [10] = test: Behavioral time in mouse face to face assay at 36 umol/kg administered subcutaneously; assay type: functional
How it was run: (§4)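 Male CF-1 mice (Charles River, 19-29 g), 8 pairs per dose, dosed sc, ip or orally in 0.25% methylcellulose or 0.1% citric acid; 30 min absorption housed with familiar partner. Pairs from different home cages placed in small litter-floored cage; face-to-face interaction duration scored visually for 3 min. Wilcoxon rank sum (two-tailed) vs daily control, p < 0.05.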

Mus musculus [11] = test: Behavioral time in mouse face to face assay at 0.4 umol/kg administered subcutaneously; assay type: functional; how it was run: as §4
Mus musculus [12] = test: Behavioral time in mouse face to face assay at 3.6 umol/kg administered subcutaneously; assay type: functional; how it was run: as §4
Mus musculus [13] = test: Behavioral time in mouse face to face assay at 0 umol/kg administered subcutaneously; assay type: functional; how it was run: as §4
Rattus norvegicus [14] = test: Effect on the synthesis rate of dopamine (DOPA) accumulation at the dose of 3.6 umol/kg in the rat ventral limbic brain region; assay type: functional, Limbic system; how it was run: as §3
Rattus norvegicus [15] = test: Effect on the synthesis rate of 5 HTP accumulation at the dose of 3.6 umol/kg in the rat ventral limbic brain region; assay type: functional, Limbic system; how it was run: as §3

Row | SMILES | Max decrease (Felis catus [1]) | Max decrease (Felis catus [2]) | BP (Felis catus [3]) [%] | ED50 (Felis catus [4]) [µmol/kg] | ED50 (Mus musculus [5]) [µmol/kg] | ED50 (Mus musculus [6]) [µmol/kg] | TMP.decrease (Mus musculus [7]) | Change (Rattus norvegicus [8]) [%] | Change (Rattus norvegicus [9]) [%] | Time (Mus musculus [10]) [s] | Time (Mus musculus [11]) [s] | Time (Mus musculus [12]) [s] | Time (Mus musculus [13]) [s] | Change (Rattus norvegicus [14]) [%] | Change (Rattus norvegicus [15]) [%]
1 | C=CCN[C@@H]1CCc2cccc(OC)c2[C@H]1CC=C (relative stereo) | 10 | 45 | 59 | 1.19 | 79 | 5.9 | 11.5 degrees F and 6.6 degrees F | – | – | – | – | – | – | – | –
2 | C=CC[C@H]1c2c(cccc2OC)CC[C@H]1NCCC | 10 | 57 | 85 | 0.27 | 78 | 3.4 | 7.6 degrees F and 6 degrees F | 2.2 | -50 | – | – | – | – | – | –
3 | C=CCN[C@@H]1CCc2cccc(O)c2[C@@H]1CC=C | – | – | – | – | > 107 | 1.1 | – | – | – | 2.6 | 0.8 | 0.5 | 0.8 | 38 | -48
4 | C=CC[C@H]1c2c(cccc2OC)CC[C@H]1NCC1CC1 | 10 | 58 | 65 | 0.27 | 134 | 18 | – | – | – | – | – | – | – | – | –
